STAT3 activator – increases IL-6 driven STAT3 reporter signal. U3A cells, IL-6 STAT3-luciferase reporter, luminescence; 100% = signal with IL-6 EC80 alone. activation (% of control), % at 5.6 µM. 190,000 tested, 0.91% active;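 active = activation above the screen-wide mean of compound activation plus 3 SD, cut at about 130% in these data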;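 also: 0% = background luminescence of wells with medium and substrate only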
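Material: human STAT1-deficient U3A cells with stable STAT3-luciferase reporter / Probe or stimulus: IL-6 stimulus at 33 ng/mL final / Schedule: 1 h compound pre-exposure, 6 h IL-6 stimulation, 37 °C / Technique: luminescence / Read-out basis: percent of IL-6-only median luminescence / Control set: IL-6-only high control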
FLuc inhib CS – counter-screen for luciferase assay inhibitors: firefly luciferase inhibition; 200,000 tested, 1.5% active; P08659; AID 1006; inhibition, % at 10 µM; ATPLite firefly luciferase biochemical luminescence, 10 min;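 active = inhibition above about 50% when tested at 10 µM, limit read from the data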
Target sequence (P08659 whole entry, looked up): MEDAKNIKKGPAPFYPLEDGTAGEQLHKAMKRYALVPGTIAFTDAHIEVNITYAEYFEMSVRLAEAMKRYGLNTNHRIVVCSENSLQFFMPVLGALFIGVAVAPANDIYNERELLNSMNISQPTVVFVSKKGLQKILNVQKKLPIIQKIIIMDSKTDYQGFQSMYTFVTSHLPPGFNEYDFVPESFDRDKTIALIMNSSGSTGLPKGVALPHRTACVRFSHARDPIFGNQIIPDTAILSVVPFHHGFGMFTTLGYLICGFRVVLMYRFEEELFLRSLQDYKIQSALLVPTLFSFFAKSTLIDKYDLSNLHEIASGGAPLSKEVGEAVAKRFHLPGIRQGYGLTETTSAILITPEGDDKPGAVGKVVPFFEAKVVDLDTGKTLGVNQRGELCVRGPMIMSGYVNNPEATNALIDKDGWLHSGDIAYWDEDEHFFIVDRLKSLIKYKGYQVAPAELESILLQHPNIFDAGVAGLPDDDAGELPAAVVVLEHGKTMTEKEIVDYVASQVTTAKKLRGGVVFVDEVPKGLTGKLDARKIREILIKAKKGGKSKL
STAT1 activator – STAT1 signaling activation; 200,000 tested, 2.6% active; NIH 3T3 STAT1-luciferase reporter, IFN-gamma, luminescence; 100% = IFN-gamma alone, no compound; activation (% of control), % at 5.5 µM;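 active = activation above the screen-wide mean activation plus 3 SD, cut at about 130% in these data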;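 also: raw ratio to IFN-gamma control signal so 100% means no change and 0% no light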
STAT3 blocker – STAT3 signaling inhibition | 190,000 tested, 0.89% active | U3A cells, IL-6 STAT3-luciferase reporter, luminescence; host cell line lacks STAT1 | inhibition, % at 5.5 µM;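 active = inhibition above the mean inhibition across all screened compounds plus 3 SD, cut at about 44% in these data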;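 also: 0% = DMSO only wells and 100% = 100 µM nifuroxazide control wells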
FLuc act counter – affects firefly luciferase, flagging false hits in luciferase stimulation screens | P08659 | ATPlite luciferase biochemical, luminescence, 10 min; 0 = ATP-free wells, 1 = DMSO control | activation factor at 10 µM | 200,000 tested, under 10 active | AID 1027;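 active = luciferase activation factor, scaled between plate controls, of at least 2 with compound at 10 µM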
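Assay system: Luciferase/luciferin detection reagent, cell-free biochemical luciferase assay / Read-out: luciferase activation / Benchmarks: No-ATP low control, compound-free enzyme-plus-ATP high control / Medium: PBS buffer for ATP / Detection: luminescence measurement of luciferase light output / Schedule: 10 min at ambient temperature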
STAT1 blocker – STAT1 signaling inhibition. NIH 3T3 STAT1-luciferase reporter, IFN-gamma, luminescence. AID 920. inhibition, % at 5.5 µM. 200,000 tested, 0.35% active;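 active = inhibition above a set limit, the mean inhibition across all tested compounds plus 3 SD, cut at about 34% in these data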;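 also: 0% = IFN-gamma with DMSO and 100% = IFN-gamma with 300 µM nifuroxazide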
An asterisk follows results filed as active; . = not tested or not shown. Shown are actives, neighbours in structure and some others; about 4.9% of the full set was active somewhere.

SMILES | STAT3 activator | FLuc inhib CS | STAT1 activator | STAT3 blocker | FLuc act counter | STAT1 blocker
COc1ccc(C(=O)N=c2sccn2C)cc1 | 86.4 | 36.3 | 127.5 | 20.6 | 0.6 | -27.1
COC(=O)C1=C(C(=O)OC)C(c2ccccc2O)c2sc(=O)[nH]c2S1 (stereo not drawn) | 100.7 | -5.1 | 90.4 | 0.0 | 1.1 | 10.8
COc1ccccc1OCc1n[nH]c(=S)n1Cc1ccccc1 | 100.4 | -0.2 | 110.5 | 1.9 | 1 | -13.1
Fc1ccc(-c2csc3ncnc(N4CCc5ccccc5C4)c23)cc1 | 95.9 | -1.3 | 101.2 | 3.5 | 1 | -1.1
CC(C)c1nnc(NC(=O)CSc2nnc(-c3ccco3)o2)s1 | 91.4 | -3.2 | 99.5 | 15.2 | 1 | -0.9
N#Cc1ccc(C(=O)Nc2cccc3ncccc23)c(F)c1 | 93.5 | 5.8 | 91.8 | 5.7 | 0.9 | 10.9
Cc1ccc(-c2nn(-c3ccccc3)cc2C=C2C(=O)CC(C)(C)CC2=O)cc1 | 87.3 | -2.6 | 114.2 | 20.6 | 1 | -15.8
Fc1ccccc1-c1ccc(/C=N/Nc2nc3ccccc3[nH]2)o1 | 125.8 | 93.3* | 108.2 | -34.3 | 0.1 | -9.3
Fc1cccc(NCc2ccoc2)c1 | 107.7 | -7.1 | 96.7 | -4.1 | 1.1 | 3.7
Cc1ccc(-n2cc(CNCC3CC(=O)N(C4CC4)C3)c(-c3cccc(C)c3)n2)cc1 (stereo not drawn) | 80.9 | 2.1 | 112.1 | 30.8 | 1 | -14.3
Cn1cccc1C(=O)OCc1cc(Cl)cc2c1OCOC2 | 107.0 | -4.7 | 144.6* | -6.2 | 1 | -48.7
Cc1cccc(S(=O)(=O)Nc2ccc(-c3nc4ccc(C)cc4s3)cc2)c1 | 95.6 | 19.5 | 147.2* | 7.9 | 0.8 | -53.7
Clc1ccc(OCc2nc3ccccc3[nH]2)cc1 | 86.6 | 69.6* | 144.0* | 20.2 | 0.3 | -51.2
CCSc1nc2[nH]ncc2c(=O)[nH]1 | 103.8 | -9.0 | 99.5 | -3.7 | 1.1 | 0.6
CCOc1ccc2nc(NC(=O)CCn3cccc3)sc2c1 | 96.1 | 4.2 | 112.3 | 13.4 | 1 | -13.6
O=C(NCCc1cn2ccsc2n1)C1CCCCC1 | 97.3 | -3.4 | 101.2 | 11.9 | 1 | -1.3
CCOC(=O)c1ccc(Nc2ccc([N+](=O)[O-])cn2)cc1 | 97.8 | -3.8 | 111.6 | 2.9 | 1 | -13.2
NS(=O)(=O)c1cccc(NC(=O)COC(=O)COc2ccc3ccccc3c2)c1 | 106.3 | 3.1 | 93.1 | -5.7 | 1 | 5.9
Cc1ccc(-c2cc(=O)c3cc(F)ccc3[nH]2)cc1 | 106.1 | 19.5 | 103.7 | -10.1 | 0.8 | -4.1
COc1ccc(Nc2nc(C)c(-c3ccccc3)s2)cc1 | 99.0 | 11.5 | 155.8* | -0.2 | 0.9 | -61.1
O=C(Nc1nnc(SCc2cccc3ccccc23)s1)C1COc2ccccc2O1 (stereo not drawn) | 95.6 | -6.3 | 106.1 | 3.8 | 1.1 | -6.7
CC(=O)c1cccc(NC(=O)c2cnn3ccccc23)c1 | 84.6 | 26.0 | 129.2* | 26.5 | 0.7 | -32.3
Cc1ccc([N+](=O)[O-])cc1NC(=S)NC(=O)c1cccs1 | 115.0 | 0.2 | 104.3 | -15.6 | 1 | -4.8
CC(=O)Nc1nc2ccccc2n1Cc1ccccc1C | 133.6* | -10.0 | 124.2 | -34.3 | 1.1 | -26.5
CCOC(=O)c1ccc2nc(Nc3nc4ccc(F)cc4s3)sc2c1 | 37.9 | 0.2 | 61.7 | 73.4* | 1 | 43.0*
SMILES | STAT3 activator | FLuc inhib CS | STAT1 activator | STAT3 blocker | FLuc act counter | STAT1 blocker
Cc1ccc(C(C)C)c(OCc2nn(CC(=O)c3ccc(Cl)cc3)c3[n+]2CCCCC3)c1 | 98.7 | -0.4 | 95.1 | 3.7 | 1 | 5.1
COc1ccc(C(=S)Nc2ccc(C)cc2)cc1 | 109.1 | 26.6 | 132.8* | -6.2 | 0.7 | -36.8
CCOC(=O)c1c(NC(=O)c2c(-c3ccccc3)noc2C)sc(C)c1-c1ccccc1 | 127.8 | -6.0 | 136.5* | -23.3 | 1.1 | -39.7
COc1cc(/C=N/Nc2nc(N3CCCC3)nc(N3CCCC3)n2)ccc1O | 95.8 | -1.8 | 100.2 | 9.4 | 1 | -0.2
CCOc1ncccc1C(=O)OCc1ccc(C(=O)OC)cc1 | 137.2* | 5.6 | 130.0* | -34.9 | 0.9 | -33.1
N/C(=N\OC(=O)COc1ccc2ccccc2c1)c1ccccn1 | 115.3 | 0.9 | 120.9 | -18.8 | 1 | -23.0
CCCN1CCN(S(=O)(=O)c2ccc3c(c2)OCCO3)CC1 | 97.9 | -9.5 | 91.4 | 6.5 | 1.1 | 8.9
COc1ccc(NC(=O)Nc2ccccc2F)c(C)c1 | 90.5 | 2.8 | 103.8 | 15.0 | 1 | -5.9
COc1ccc(-c2nnc(NC(=O)C3CCCO3)s2)cc1 (stereo not drawn) | 101.3 | 28.2 | 141.5* | 3.1 | 0.7 | -45.5
Cc1c(C(=O)Nc2ccncc2)oc2ccccc12 | 81.1 | 7.4 | 108.6 | 26.3 | 0.9 | -9.4
Cn1c(C(=O)NCc2ccc3c(c2)OCO3)cc2sccc21 | 94.8 | -0.3 | 104.4 | 8.6 | 1 | -4.8
O=C(NC(=S)Nc1cccnc1Cl)c1ccco1 | 87.8 | 57.9* | 115.1 | 17.2 | 0.4 | -19.3
COCc1cc(C)nc2sc(C(=O)Nc3nccs3)c(N)c12 | 105.0 | 5.6 | 132.1* | -1.3 | 0.9 | -35.4
CCOc1cc(/C=C/c2cc(C(=O)O)c3ccccc3n2)ccc1O | 91.6 | 72.9* | 102.7 | 11.9 | 0.3 | -3.1
Cc1ccc(C2=NNC(c3cccc(F)c3)S2)cc1 (stereo not drawn) | 34.5 | 84.0* | 54.6 | 77.9* | 0.2 | 48.2*
Cc1ccc(SCC(=O)NC(=O)NCc2ccccc2)c(C)c1 | 94.8 | -7.6 | 103.7 | 7.5 | 1.1 | -4.5
O=C(NC1CCCC1)c1cc2c(ccc3ccccc32)o1 | 83.2 | 9.5 | 137.2* | 20.2 | 0.9 | -48.3
O=C(Nc1ccc([N+](=O)[O-])cc1)C1C(c2ccccc2)=C1c1ccccc1 | 133.3* | -5.0 | 105.8 | -26.3 | 1.1 | -6.4
CCc1n[nH]c(=S)n1/N=C/c1cc(OC)cc([N+](=O)[O-])c1O | 108.1 | 11.5 | 107.1 | -4.8 | 0.9 | -11.3
CC(=C/c1ccc(C(C)C)cc1)/C=N/NC(=O)Cn1nc(C)cc1C | 106.3 | -2.4 | 105.3 | -7.1 | 1 | -6.0
CC1CCN(C(=O)COC(=O)c2n[nH]c3ccccc23)CC1 | 107.2 | 54.7* | 124.7 | -4.1 | 0.5 | -26.9
CN(CCCC1CCCC1)C(=O)CCc1nnc(-c2ccccc2)o1 | 109.1 | 7.1 | 147.8* | -4.4 | 0.9 | -51.4
c1ccc(-n2cnc3cc(NCc4ccncc4)ccc32)cc1 | 99.0 | 10.9 | 121.5 | 4.0 | 0.9 | -23.5

Screening data from PubChem BioAssay.
